Results published in ChEMBL document CHEMBL4138284, “Biomimetic Stereoselective Sulfa-Michael Addition Leads to Platensimycin and Platencin Sulfur Analogues against Methicillin-Resistant Staphylococcus aureus” (J Nat Prod, 2018).
In brackets after ≈: the same amount, converted by molar mass.

test system: Staphylococcus aureus; experiment: Antibacterial activity against methicillin-sensitive Staphylococcus aureus isolate 1 incubated overnight by agar dilution method; format: functional; settings: not given
In short: (§1)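 MIC by agar dilution. Strains were grown overnight in LB broth and diluted, then about 10^4 CFU (2 μL spots) were spotted onto LB agar plates containing test compound at 0.5 to 8 μg mL−1 agar. Plates were incubated overnight at 37 °C and inspected for growth. Clinical MSSA and MRSA isolates came from local hospitals.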

Q: For C[C@]12C[C@]34C[C@@H]1C[C@H](O2)[C@H]3[C@](C)(CCC(=O)Nc1c(O)ccc(C(=O)O)c1O)C(=O)C[C@@H]4SC(=O)c1ccccc1, which MIC is on record?
A: 1 µg/mL (≈ 1.73 µM)

Q: Which MIC does the source give for CCS[C@H]1CC(=O)[C@@](C)(CCC(=O)Nc2c(O)ccc(C(=O)O)c2O)[C@@H]2[C@@H]3C[C@H]4C[C@]12C[C@]4(C)O3 here?
A: 0.5 µg/mL (≈ 0.993 µM)

Q: Which MIC does the source give for COc1ccc(C(=O)S[C@H]2CC(=O)[C@@](C)(CCC(=O)Nc3c(O)ccc(C(=O)O)c3O)[C@@H]3[C@@H]4C[C@H]5C[C@]23C[C@]5(C)O4)cc1 here?
A: 1 µg/mL (≈ 1.64 µM)

test system: Staphylococcus aureus; experiment: Antibacterial activity against methicillin-resistant Staphylococcus aureus isolate 7 incubated overnight by agar dilution method; format: functional; settings: not given; in short: as §1

Q: For C[C@]12C[C@]34C[C@@H]1C[C@H](O2)[C@H]3[C@](C)(CCC(=O)Nc1c(O)ccc(C(=O)O)c1O)C(=O)C[C@@H]4SC(=O)c1ccccc1, which MIC is on record?
A: 2 µg/mL (≈ 3.45 µM)

Q: Which MIC does the source give for CCS[C@H]1CC(=O)[C@@](C)(CCC(=O)Nc2c(O)ccc(C(=O)O)c2O)[C@@H]2[C@@H]3C[C@H]4C[C@]12C[C@]4(C)O3 here?
A: 1 µg/mL (≈ 1.99 µM)

Q: For COc1ccc(C(=O)S[C@H]2CC(=O)[C@@](C)(CCC(=O)Nc3c(O)ccc(C(=O)O)c3O)[C@@H]3[C@@H]4C[C@H]5C[C@]23C[C@]5(C)O4)cc1, which MIC is on record?
A: 2 µg/mL (≈ 3.28 µM)

test system: Staphylococcus aureus; experiment: Antibacterial activity against methicillin-resistant Staphylococcus aureus isolate 9 incubated overnight by agar dilution method; format: functional; settings: not given; in short: as §1

Q: For C[C@]12C[C@]34C[C@@H]1C[C@H](O2)[C@H]3[C@](C)(CCC(=O)Nc1c(O)ccc(C(=O)O)c1O)C(=O)C[C@@H]4SC(=O)c1ccccc1, which MIC is on record?
A: 1 µg/mL (≈ 1.73 µM)

Q: With CCS[C@H]1CC(=O)[C@@](C)(CCC(=O)Nc2c(O)ccc(C(=O)O)c2O)[C@@H]2[C@@H]3C[C@H]4C[C@]12C[C@]4(C)O3 as the molecule, how does the MIC read?
A: 1 µg/mL (≈ 1.99 µM)

Q: With COc1ccc(C(=O)S[C@H]2CC(=O)[C@@](C)(CCC(=O)Nc3c(O)ccc(C(=O)O)c3O)[C@@H]3[C@@H]4C[C@H]5C[C@]23C[C@]5(C)O4)cc1 as the molecule, how does the MIC read?
A: 1 µg/mL (≈ 1.64 µM)

test system: Staphylococcus aureus; experiment: Antibacterial activity against Staphylococcus aureus ATCC 29213 incubated overnight by agar dilution method; format: functional; settings: not given; in short: as §1

Q: For C[C@]12C[C@]34C[C@@H]1C[C@H](O2)[C@H]3[C@](C)(CCC(=O)Nc1c(O)ccc(C(=O)O)c1O)C(=O)C[C@@H]4SC(=O)c1ccccc1, which MIC is on record?
A: 1 µg/mL (≈ 1.73 µM)

Q: For CCS[C@H]1CC(=O)[C@@](C)(CCC(=O)Nc2c(O)ccc(C(=O)O)c2O)[C@@H]2[C@@H]3C[C@H]4C[C@]12C[C@]4(C)O3, which MIC is on record?
A: 0.5 µg/mL (≈ 0.993 µM)

Q: Which MIC does the source give for COc1ccc(C(=O)S[C@H]2CC(=O)[C@@](C)(CCC(=O)Nc3c(O)ccc(C(=O)O)c3O)[C@@H]3[C@@H]4C[C@H]5C[C@]23C[C@]5(C)O4)cc1 here?
A: 1 µg/mL (≈ 1.64 µM)

test system: not listed separately; experiment: Stability of the compound in PBS at pH 7.1 at 0.1 mg/ml after 16 hrs by HPLC analysis; format: physicochemical; settings: buffer, pH 7.1, 16 h
In short: (§2)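 Compound at 0.1 mg mL−1 dissolved in 1 mM PBS at the stated pH. Held at 37 °C for 16 h. Remaining compound and retro-Michael reversion products analysed by HPLC.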

Q: For C[C@]12C[C@]34C[C@@H]1C[C@H](O2)[C@H]3[C@](C)(CCC(=O)Nc1c(O)ccc(C(=O)O)c1O)C(=O)C[C@@H]4SC(=O)c1ccccc1, which Stability is on record?
A: Stable

Q: For CCS[C@H]1CC(=O)[C@@](C)(CCC(=O)Nc2c(O)ccc(C(=O)O)c2O)[C@@H]2[C@@H]3C[C@H]4C[C@]12C[C@]4(C)O3, which Stability is on record?
A: Stable

Q: Which Stability does the source give for COc1ccc(C(=O)S[C@H]2CC(=O)[C@@](C)(CCC(=O)Nc3c(O)ccc(C(=O)O)c3O)[C@@H]3[C@@H]4C[C@H]5C[C@]23C[C@]5(C)O4)cc1 here?
A: Stable

test system: Staphylococcus aureus; experiment: Antibacterial activity against methicillin-resistant Staphylococcus aureus isolate 11 incubated overnight by agar dilution method; format: functional; settings: not given; in short: as §1

Q: For C[C@]12C[C@]34C[C@@H]1C[C@H](O2)[C@H]3[C@](C)(CCC(=O)Nc1c(O)ccc(C(=O)O)c1O)C(=O)C[C@@H]4SC(=O)c1ccccc1, which MIC is on record?
A: 2 µg/mL (≈ 3.45 µM)

Q: Which MIC does the source give for CCS[C@H]1CC(=O)[C@@](C)(CCC(=O)Nc2c(O)ccc(C(=O)O)c2O)[C@@H]2[C@@H]3C[C@H]4C[C@]12C[C@]4(C)O3 here?
A: 1 µg/mL (≈ 1.99 µM)

Q: With COc1ccc(C(=O)S[C@H]2CC(=O)[C@@](C)(CCC(=O)Nc3c(O)ccc(C(=O)O)c3O)[C@@H]3[C@@H]4C[C@H]5C[C@]23C[C@]5(C)O4)cc1 as the molecule, how does the MIC read?
A: 2 µg/mL (≈ 3.28 µM)

test system: not listed separately; experiment: Stability of the compound in PBS at pH 5.8 at 0.1 mg/ml after 16 hrs by HPLC analysis; format: physicochemical; settings: buffer, pH 5.8, 16 h; in short: as §2

Q: Which Stability does the source give for C[C@]12C[C@]34C[C@@H]1C[C@H](O2)[C@H]3[C@](C)(CCC(=O)Nc1c(O)ccc(C(=O)O)c1O)C(=O)C[C@@H]4SC(=O)c1ccccc1 here?
A: Stable

Q: With CCS[C@H]1CC(=O)[C@@](C)(CCC(=O)Nc2c(O)ccc(C(=O)O)c2O)[C@@H]2[C@@H]3C[C@H]4C[C@]12C[C@]4(C)O3 as the molecule, how does the Stability read?
A: Stable

Q: With COc1ccc(C(=O)S[C@H]2CC(=O)[C@@](C)(CCC(=O)Nc3c(O)ccc(C(=O)O)c3O)[C@@H]3[C@@H]4C[C@H]5C[C@]23C[C@]5(C)O4)cc1 as the molecule, how does the Stability read?
A: Stable

test system: Staphylococcus aureus; experiment: Antibacterial activity against methicillin-sensitive Staphylococcus aureus isolate 4 incubated overnight by agar dilution method; format: functional; settings: not given; in short: as §1

Q: Which MIC does the source give for C[C@]12C[C@]34C[C@@H]1C[C@H](O2)[C@H]3[C@](C)(CCC(=O)Nc1c(O)ccc(C(=O)O)c1O)C(=O)C[C@@H]4SC(=O)c1ccccc1 here?
A: 1 µg/mL (≈ 1.73 µM)

Q: With CCS[C@H]1CC(=O)[C@@](C)(CCC(=O)Nc2c(O)ccc(C(=O)O)c2O)[C@@H]2[C@@H]3C[C@H]4C[C@]12C[C@]4(C)O3 as the molecule, how does the MIC read?
A: 1 µg/mL (≈ 1.99 µM)

Q: With COc1ccc(C(=O)S[C@H]2CC(=O)[C@@](C)(CCC(=O)Nc3c(O)ccc(C(=O)O)c3O)[C@@H]3[C@@H]4C[C@H]5C[C@]23C[C@]5(C)O4)cc1 as the molecule, how does the MIC read?
A: 1 µg/mL (≈ 1.64 µM)

test system: Staphylococcus aureus; experiment: Antibacterial activity against methicillin-sensitive Staphylococcus aureus isolate 3 incubated overnight by agar dilution method; format: functional; settings: not given; in short: as §1

Q: With C[C@]12C[C@]34C[C@@H]1C[C@H](O2)[C@H]3[C@](C)(CCC(=O)Nc1c(O)ccc(C(=O)O)c1O)C(=O)C[C@@H]4SC(=O)c1ccccc1 as the molecule, how does the MIC read?
A: 1 µg/mL (≈ 1.73 µM)

Q: Which MIC does the source give for CCS[C@H]1CC(=O)[C@@](C)(CCC(=O)Nc2c(O)ccc(C(=O)O)c2O)[C@@H]2[C@@H]3C[C@H]4C[C@]12C[C@]4(C)O3 here?
A: 1 µg/mL (≈ 1.99 µM)

Q: With COc1ccc(C(=O)S[C@H]2CC(=O)[C@@](C)(CCC(=O)Nc3c(O)ccc(C(=O)O)c3O)[C@@H]3[C@@H]4C[C@H]5C[C@]23C[C@]5(C)O4)cc1 as the molecule, how does the MIC read?
A: 1 µg/mL (≈ 1.64 µM)

test system: Staphylococcus aureus; experiment: Antibacterial activity against methicillin-resistant Staphylococcus aureus isolate 6 incubated overnight by agar dilution method; format: functional; settings: not given; in short: as §1

Q: For C[C@]12C[C@]34C[C@@H]1C[C@H](O2)[C@H]3[C@](C)(CCC(=O)Nc1c(O)ccc(C(=O)O)c1O)C(=O)C[C@@H]4SC(=O)c1ccccc1, which MIC is on record?
A: 1 µg/mL (≈ 1.73 µM)

Q: With CCS[C@H]1CC(=O)[C@@](C)(CCC(=O)Nc2c(O)ccc(C(=O)O)c2O)[C@@H]2[C@@H]3C[C@H]4C[C@]12C[C@]4(C)O3 as the molecule, how does the MIC read?
A: 2 µg/mL (≈ 3.97 µM)

Q: For COc1ccc(C(=O)S[C@H]2CC(=O)[C@@](C)(CCC(=O)Nc3c(O)ccc(C(=O)O)c3O)[C@@H]3[C@@H]4C[C@H]5C[C@]23C[C@]5(C)O4)cc1, which MIC is on record?
A: 1 µg/mL (≈ 1.64 µM)

test system: Staphylococcus aureus; experiment: Antibacterial activity against methicillin-resistant Staphylococcus aureus isolate 10 incubated overnight by agar dilution method; format: functional; settings: not given; in short: as §1

Q: For C[C@]12C[C@]34C[C@@H]1C[C@H](O2)[C@H]3[C@](C)(CCC(=O)Nc1c(O)ccc(C(=O)O)c1O)C(=O)C[C@@H]4SC(=O)c1ccccc1, which MIC is on record?
A: 1 µg/mL (≈ 1.73 µM)

Q: With CCS[C@H]1CC(=O)[C@@](C)(CCC(=O)Nc2c(O)ccc(C(=O)O)c2O)[C@@H]2[C@@H]3C[C@H]4C[C@]12C[C@]4(C)O3 as the molecule, how does the MIC read?
A: 1 µg/mL (≈ 1.99 µM)

Q: For COc1ccc(C(=O)S[C@H]2CC(=O)[C@@](C)(CCC(=O)Nc3c(O)ccc(C(=O)O)c3O)[C@@H]3[C@@H]4C[C@H]5C[C@]23C[C@]5(C)O4)cc1, which MIC is on record?
A: 1 µg/mL (≈ 1.64 µM)

test system: Staphylococcus aureus; experiment: Antibacterial activity against methicillin-resistant Staphylococcus aureus isolate 8 incubated overnight by agar dilution method; format: functional; settings: not given; in short: as §1

Q: Which MIC does the source give for C[C@]12C[C@]34C[C@@H]1C[C@H](O2)[C@H]3[C@](C)(CCC(=O)Nc1c(O)ccc(C(=O)O)c1O)C(=O)C[C@@H]4SC(=O)c1ccccc1 here?
A: 1 µg/mL (≈ 1.73 µM)

Q: Which MIC does the source give for CCS[C@H]1CC(=O)[C@@](C)(CCC(=O)Nc2c(O)ccc(C(=O)O)c2O)[C@@H]2[C@@H]3C[C@H]4C[C@]12C[C@]4(C)O3 here?
A: 1 µg/mL (≈ 1.99 µM)

Q: With COc1ccc(C(=O)S[C@H]2CC(=O)[C@@](C)(CCC(=O)Nc3c(O)ccc(C(=O)O)c3O)[C@@H]3[C@@H]4C[C@H]5C[C@]23C[C@]5(C)O4)cc1 as the molecule, how does the MIC read?
A: 1 µg/mL (≈ 1.64 µM)

test system: Staphylococcus aureus; experiment: Antibacterial activity against methicillin-resistant Staphylococcus aureus isolate 5 incubated overnight by agar dilution method; format: functional; settings: not given; in short: as §1

Q: For C[C@]12C[C@]34C[C@@H]1C[C@H](O2)[C@H]3[C@](C)(CCC(=O)Nc1c(O)ccc(C(=O)O)c1O)C(=O)C[C@@H]4SC(=O)c1ccccc1, which MIC is on record?
A: 2 µg/mL (≈ 3.45 µM)

Q: With CCS[C@H]1CC(=O)[C@@](C)(CCC(=O)Nc2c(O)ccc(C(=O)O)c2O)[C@@H]2[C@@H]3C[C@H]4C[C@]12C[C@]4(C)O3 as the molecule, how does the MIC read?
A: 1 µg/mL (≈ 1.99 µM)

Q: Which MIC does the source give for COc1ccc(C(=O)S[C@H]2CC(=O)[C@@](C)(CCC(=O)Nc3c(O)ccc(C(=O)O)c3O)[C@@H]3[C@@H]4C[C@H]5C[C@]23C[C@]5(C)O4)cc1 here?
A: 2 µg/mL (≈ 3.28 µM)

test system: Staphylococcus aureus; experiment: Antibacterial activity against methicillin-sensitive Staphylococcus aureus isolate 2 incubated overnight by agar dilution method; format: functional; settings: not given; in short: as §1

Q: For C[C@]12C[C@]34C[C@@H]1C[C@H](O2)[C@H]3[C@](C)(CCC(=O)Nc1c(O)ccc(C(=O)O)c1O)C(=O)C[C@@H]4SC(=O)c1ccccc1, which MIC is on record?
A: 1 µg/mL (≈ 1.73 µM)

Q: With CCS[C@H]1CC(=O)[C@@](C)(CCC(=O)Nc2c(O)ccc(C(=O)O)c2O)[C@@H]2[C@@H]3C[C@H]4C[C@]12C[C@]4(C)O3 as the molecule, how does the MIC read?
A: 0.5 µg/mL (≈ 0.993 µM)

Q: Which MIC does the source give for COc1ccc(C(=O)S[C@H]2CC(=O)[C@@](C)(CCC(=O)Nc3c(O)ccc(C(=O)O)c3O)[C@@H]3[C@@H]4C[C@H]5C[C@]23C[C@]5(C)O4)cc1 here?
A: 1 µg/mL (≈ 1.64 µM)
